From ChEMBL document CHEMBL4196015, “Synthesis of coumarin-theophylline hybrids as a new class of anti-tubercular and anti-microbial agents” (2018)
≈ marks a conversion by molar mass, not a printed value.

Experiments:
[1] = system: Mycobacterium tuberculosis; assay: Antitubercular activity against Mycobacterium tuberculosis H37Rv ATCC 27294 after 5 days by microplate alamar blue assay; format: functional; settings: H37Rv ATCC 27294, 120 h
Method in brief: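 Retest of compounds above 90% inhibition in the primary screen. Two-fold serial dilution on plate in Middlebrook 7H9 broth, in triplicate. Isoniazid as positive control. Plates sealed, 37 °C for 5 days. Then 1:1 Alamar Blue/10% Tween 80 added, 24 h more. Blue = inhibition, pink = growth. MIC taken as lowest inhibiting concentration.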

[2] = system: Mycobacterium tuberculosis; assay: Antitubercular activity against Mycobacterium tuberculosis H37Rv ATCC 27294 at 7.8 ug/ml after 5 days by microplate alamar blue assay; format: functional
Method in brief: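 Single-concentration primary screen at 7.8 µg/mL against M. tuberculosis H37Rv (ATCC-27294) by MABA, read as percent inhibition. Run in Middlebrook 7H9 broth, with BACTEC 12B medium also cited, at 37 °C for 5 days. Then 1:1 Alamar Blue/10% Tween 80 added and incubated 24 h. Colour read: blue = inhibition, pink = growth.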

[3] = system: Staphylococcus aureus; assay: Antibacterial activity against Staphylococcus aureus after 24 hrs by broth microdilution method; format: functional
Method in brief: (§1)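 Broth microdilution, 96-well. Inoculum from 24 h broth cultures adjusted to 0.5 McFarland. Compounds dissolved in DMSO at 1 mg/mL (stock), two-fold serial dilutions in tryptone broth (1000 to 3.9 μg/mL). Positive controls: tetracyclin for bacteria, nystatin for fungi. Incubated 37 °C, 24 h. Then 0.01% aqueous resazurin added for viability. MIC = lowest concentration inhibiting growth.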

[4] = system: Candida albicans; assay: Antifungal activity against Candida albicans after 24 hrs by broth microdilution method; format: functional; method in brief: as §1
[5] = system: Salmonella typhi; assay: Antibacterial activity against Salmonella typhi after 24 hrs by broth microdilution method; format: functional, Salmonella enterica subsp. enterica serovar Typhi; settings: Salmonella enterica; method in brief: as §1
[6] = system: Escherichia coli; assay: Antibacterial activity against Escherichia coli after 24 hrs by broth microdilution method; format: functional; method in brief: as §1

Row | Structure (SMILES) | MIC [1] [µg/mL] | Activity [2] [%] | MIC [3] [µg/mL] | MIC [4] [µg/mL] | MIC [5] [µg/mL] | MIC [6] [µg/mL]
1 | Cn1c(=O)c2ncn(Cc3cc(=O)oc4ccc(C(C)(C)C)cc34)c2n(C)c1=O | 0.48 (≈ 1.22 µM) | 96 | 7.8 (≈ 19.8 µM) | 62.5 (≈ 158 µM) | 7.8 (≈ 19.8 µM) | 3.9 (≈ 9.89 µM)
2 | Cc1cc(C)c2c(Cn3cnc4c(=O)n(C)c(=O)n(C)c43)cc(=O)oc2c1 | 0.97 (≈ 2.65 µM) | 94 | 15.6 (≈ 42.6 µM) | 250 (≈ 682 µM) | 250 (≈ 682 µM) | 125 (≈ 341 µM)
3 | Cn1c(=O)c2ncn(Cc3cc(=O)oc4ccc5ccccc5c34)c2n(C)c1=O | 1.95 (≈ 5.02 µM) | 92 | 7.8 (≈ 20.1 µM) | 62.5 (≈ 161 µM) | 15.6 (≈ 40.2 µM) | 7.8 (≈ 20.1 µM)
4 | Cc1ccc2c(Cn3cnc4c(=O)n(C)c(=O)n(C)c43)cc(=O)oc2c1 | 1.95 (≈ 5.53 µM) | 92 | 62.5 (≈ 177 µM) | 31.3 (≈ 88.8 µM) | 125 (≈ 355 µM) | 31.3 (≈ 88.8 µM)
5 | Cc1ccc2oc(=O)cc(Cn3cnc4c(=O)n(C)c(=O)n(C)c43)c2c1 | 0.12 (≈ 0.341 µM) | 96 | 3.9 (≈ 11.1 µM) | 31.3 (≈ 88.8 µM) | 7.8 (≈ 22.1 µM) | 3.9 (≈ 11.1 µM)
6 | Cn1c(=O)c2ncn(Cc3cc(=O)oc4ccc(Br)cc34)c2n(C)c1=O | 3.9 (≈ 9.35 µM) | 92 | 15.6 (≈ 37.4 µM) | 125 (≈ 300 µM) | 31.3 (≈ 75 µM) | 31.3 (≈ 75 µM)
7 | C[C@@H]1[C@H](O)[C@@H](C)/C=C/C=C/C=C/C=C/C=C/C=C/C=C/[C@H](O[C@@H]2O[C@H](C)[C@@H](O)[C@H](N)[C@@H]2O)C[C@@H]2O[C@](O)(C[C@@H](O)C[C@@H](O)[C@H](O)CC[C@@H](O)C[C@@H](O)CC(=O)O[C@H]1C)C[C@H](O)[C@H]2C(=O)O [AMPHOTERICIN B] | – | – | – | 0.97 (≈ 1.05 µM) | – | –
8 | COc1ccc2oc(=O)cc(Cn3cnc4c(=O)n(C)c(=O)n(C)c43)c2c1 | – | 56 | 7.8 (≈ 21.2 µM) | 31.3 (≈ 85 µM) | 7.8 (≈ 21.2 µM) | 7.8 (≈ 21.2 µM)
9 | NNC(=O)c1ccncc1 [ISONIAZID] | 0.06 (≈ 0.438 µM) | 100 | – | – | – | –
10 | CN(C)[C@@H]1C(O)=C(C(N)=O)C(=O)[C@@]2(O)C(O)=C3C(=O)c4c(O)cccc4[C@@](C)(O)[C@H]3C[C@@H]12 [TETRACYCLINE] | – | – | 3.9 (≈ 8.78 µM) | – | 3.9 (≈ 8.78 µM) | 3.9 (≈ 8.78 µM)
11 | Cn1c(=O)c2ncn(Cc3cc(=O)oc4c3ccc3ccccc34)c2n(C)c1=O | – | 16 | 15.6 (≈ 40.2 µM) | 62.5 (≈ 161 µM) | 62.5 (≈ 161 µM) | 15.6 (≈ 40.2 µM)
12 | Cn1c(=O)c2ncn(Cc3cc(=O)oc4ccc(Cl)cc34)c2n(C)c1=O | 3.9 (≈ 10.5 µM) | 92 | 31.3 (≈ 84 µM) | 125 (≈ 335 µM) | 62.5 (≈ 168 µM) | 31.3 (≈ 84 µM)
13 | Cn1c(=O)c2ncn(Cc3cc(=O)oc4cc(O)ccc34)c2n(C)c1=O | – | 15 | 15.6 (≈ 44 µM) | 62.5 (≈ 176 µM) | 31.5 (≈ 88.9 µM) | 125 (≈ 353 µM)
